High-throughput results as filed in PubChem.
IEC-6 cytotox: kills IEC-6 intestinal cells in KLF5 counter-screen; IEC-6 cytotoxicity, luminescence viability; hit rate 0.78% among 290,000; inhibition, % at 5 µM; in the data active means inhibition above about 22%;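 further: 0% = plate median of test compound wells and 100% = cytotoxic reference compound wells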
MT stabilize HCS: microtubule stabilization, imaging screen; hit rate 0.83% among 200,000; HeLa tubulin immunostaining HCS, 24 h; share of cells brighter than vehicle mean+2SD; % tubulin-high responders, % at 10 µM;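 active means plate Z-score above 3 for both tubulin-high and condensed-nucleus cell shares, with cell loss under 80%, at 10 µM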;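 further: anti alpha tubulin signal scored within the nucleus-defined area of each cell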
BaF3 tox: parental Ba/F3 viability inhibition as JAK2V617F counter-screen. hit rate 1.1% among 220,000. inhibition, % at 5.6 µM. CellTiter-Glo ATP luminescence;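 active means inhibition above a per-campaign cutoff, the mean inhibition of all tested compounds plus 3 SD, cut at about 27% in these data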;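 further: 0% = DMSO wells and 100% = JAK Inhibitor I control wells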
Ba/F3 V617F tox: loss of viability in JAK2V617F-driven Ba/F3 cells | Ba/F3 EpoR-JAK2V617F viability, ATP luminescence | hit rate 1.1% among 220,000 | inhibition, % at 5.6 µM;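 active means inhibition above the campaign mean plus 3 SD over all tested compounds, cut at about 24% in these data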;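 further: cytokine-independent growth of Ba/F3 cells driven by EpoR plus mutant JAK2; 0% = DMSO-treated cells and 100% = JAK inhibitor I control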
b-catenin transl: beta-catenin nuclear translocation modulation; HeLa beta-catenin nuclear translocation, immunofluorescence imaging; nuclear translocation activity, % at 5 µM; hit rate 0.3% among 190,000; AID 1665;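 active means nuclear translocation activity above 50% at 5 µM, with a well cell count of 50 or more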;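 further: per-cell ratio of nuclear to cytoplasmic median beta-catenin stain intensity; plate controls were DMSO negative control for no effect and GSK-3 inhibitor IX positive control for full effect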
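Read-out: Nuclear/cytoplasmic beta-catenin signal ratio, % activation | Assay system: Human HeLa cell line | Times: 24 h compound exposure at 37°C, 5% CO2 | Signal: Fluorescence imaging of beta-catenin antibody stain plus DAPI | Dosing: 5 µM primary, 0.02–20 µM confirmation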
APP transl inh: APP translation inhibition | SH-SY5Y APP 5'UTR-luciferase reporter, luminescence | inhibition, % at 2 µM | hit rate 0.82% among 190,000;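 active means inhibition above a set limit, derived from the sample mean plus 3 SD, cut at about 45% in these data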
BaF3 tox 2: counter-screen for JAK2V617F inhibitors: parental Ba/F3 viability inhibitors | inhibition, % at 5.6 µM | AID 1520 | shares compounds with Ba/F3 V617F tox | CellTiter-Glo luminescence; cells kept alive by added IL-3 | hit rate 31% among 580;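 active means cell growth inhibition above the hit limit set in the earlier mutant JAK2 cell screen, cut at about 27% in these data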;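 further: plate controls were DMSO-treated cells for no effect and JAK Inhibitor I control wells for full effect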
JAK2V617F confrm: Ba/F3 EpoR-JAK2V617F viability loss, confirmation; inhibition, % at 5.6 µM; hit rate 66% among 580; AID 1521; CellTiter-Glo luminescence; shares compounds with Ba/F3 V617F tox;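 active means mean inhibition above the hit cutoff derived in the earlier primary screen, cut at about 25% in these data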;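 further: 0% = DMSO-treated cells and 100% = JAK inhibitor I control wells; higher means lower luminescence from reduced cell ATP and viability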
* hit, by the source's call; x = no result given. An excerpt weighted towards active compounds, which were near 2.2% of everything screened.

SMILES	IEC-6 cytotox	MT stabilize HCS	BaF3 tox	Ba/F3 V617F tox	b-catenin transl	APP transl inh	BaF3 tox 2	JAK2V617F confrm
Cc1nc2c(-c3ccc(F)cc3)c(C)nn2c(C)c1CCC(=O)Nc1ccccc1F	0	x	-1	79*	0	x	-4	2
O=C(NC1C=CS(=O)(=O)C1)c1sc2ccccc2c1Cl (centres undefined)	0	8	4	27*	3	-11	-4	59*
CCC1CCCCN1CCCNC(=O)CCC(=O)N1CC(C)Oc2ccccc21 (centres undefined)	3	x	x	x	x	x	x	x
CN=C1c2cc3cc(OC)ccc3n2CCN1Cc1ccccc1	10	40*	8	16	x	36	x	x
Cc1cccc(OCC(O)Cn2c(=N)n(Cc3ccccc3)c3ccccc32)c1 (centres undefined)	5	x	6	26*	-3	x	3	32*
O=C1C(Cl)=C(NCCc2ccccc2)C(=O)N1CCc1ccccc1	-1	2	1	-3	-6	-23	x	x
CCOc1cc(Br)ccc1S(=O)(=O)NCc1ccccc1	8	3	3	101*	2	1	-4	7
COc1ccccc1NS(=O)(=O)c1cccc(-n2c(O)c(C=Nc3ccccc3C(=O)O)c3ccccc3c2=O)c1	8	x	8	24*	-2	x	8	32*
Cc1ccc(NC(=O)COC(=O)C2CC2(Cl)Cl)cc1C (centres undefined)	4	2	4	1	-2	5	x	x
CCCCOC(=O)c1ccc(NC(=O)C(=O)NCCN(C)C)cc1	7	x	1	-2	0	x	x	x
CC(C)(C)OC(=O)N1CCC[C@H]1C(=O)Nc1ccc(S(=O)(=O)C(F)F)cc1	1	x	x	x	x	x	x	x
CC(C)COc1ccc(C2NC(=O)NC2=O)cc1 (centres undefined)	5	2	5	2	0	11	x	x
O=C(Nc1ccccc1C(=O)O)c1ccc(Br)o1	1	2	4	24*	-3	-16	-1	-3
C#CCOc1ccc(C2C3=C(CC(C)(C)CC3=O)N(CC(=O)O)C3=C2C(=O)CC(C)(C)C3)cc1OC	-4	x	x	x	x	x	x	x
COc1ccc(/C=C/C(=O)c2cc(F)ccc2OC(=O)c2ccccc2C)cc1OC	88*	9	2	39*	40	97*	29*	97*
CCOc1cc(CNCCc2ccc(S(N)(=O)=O)cc2)ccc1OCC(=O)NC1CCCCC1	-2	1	2	-3	-4	65*	x	x
COc1ccc(S(=O)(=O)N(CCCN2CCCC2=O)Cc2cc3cc(C)c(C)cc3[nH]c2=O)cc1	-1	6	2	-1	-2	-8	x	x
O=C(C=C=Nc1ccccc1)C(=O)N=C=Cc1ccccc1	5	x	19	68*	-1	x	5	79*
CCOC(=O)C(C)Oc1cccc2c(=O)n(CC(=O)NCc3ccc(F)cc3)ccc12 (centres undefined)	10	x	22	29*	106*	x	62*	97*
C1=C(c2ccccc2)Nc2ccccc2N=C1c1ccccc1	3	3	1	102*	1	1	-3	3
CN(C)CCCN(Cc1ccccc1)C(=S)Nc1ccc(SC(F)F)cc1	2	2	18	36*	1	7	25	45*
CC(=O)n1cc(N(C(=O)CCl)c2ccccc2)c2ccccc21	6	x	20	96*	1	x	98*	99*
CC(=O)n1nc(-c2ccc(Cl)cc2)nc1NCc1ccco1	-1	2	4	-1	x	-15	x	x
O=C(COc1ccc(S(=O)(=O)N2CCOCC2)cc1)Nc1ccc2c(c1)OCCO2	4	2	0	-3	x	-13	x	x
Nc1[nH]n(-c2ccccc2)c(=O)c1N=Nc1ccc2c(c1)OCO2	4	x	6	27*	1	x	57*	44*
SMILES	IEC-6 cytotox	MT stabilize HCS	BaF3 tox	Ba/F3 V617F tox	b-catenin transl	APP transl inh	BaF3 tox 2	JAK2V617F confrm
CCNc1nc(NCC)nc(NS(=O)(=O)c2ccc(N)cc2)n1	3	x	x	x	x	x	x	x
CC(Sc1ncc(C(F)(F)F)cc1Cl)C(=O)NC(N)=O (centres undefined)	0	2	3	39*	5	-14	0	-2
c1ccc(C[n+]2cccc3c4ccccc4ccc32)cc1	3	1	79*	97*	1	2	x	x
Cc1ccc(C(=O)c2c(C)oc3c2C(=O)C(=O)c2ccccc2-3)cc1	16	6	3	27*	-1	-15	1	33*
COc1cc2c(cc1OC)CN(C(=O)c1cccs1)CC2	3	3	5	-1	-2	-16	x	x
COc1ccc(N(CC(=O)NCc2ccco2)C(=O)CCC(=O)Nc2nccs2)c(OC)c1	6	x	x	x	x	x	x	x
O=C(Nc1ccc(C#Cc2ccccc2)cc1)C1CC1	4	1	12	38*	9	-110	2	7
CCOc1ccc(OCCC(=O)OCC(=O)N2CCN(S(=O)(=O)c3ccc(Cl)cc3)CC2)cc1	2	x	x	x	x	x	x	x
Cc1ccc(S(=O)(=O)NC2(C(F)(F)F)C(=O)Nc3c2c(=O)[nH]c(=O)n3-c2ccccc2)cc1 (centres undefined)	10	3	3	3	0	-2	x	x
CCCC(=O)Nc1ccc(Cl)c(NC(=O)c2cccnc2)c1	0	3	2	60*	0	-4	-3	-4
COc1ccc(NC(=O)CSc2ccccc2)cc1S(=O)(=O)N1CCOCC1	1	x	x	x	x	x	x	x
CCO[C@H]1OC(C(=O)NCc2nc3ccccc3[nH]2)=C[C@@H](c2ccccc2)[C@@H]1CCCO	-4	3	4	-6	-2	8	x	x
COc1ccc(CNC(=O)c2ccc(S(=O)(=O)N3CCCC3)cc2)cc1OC	-8	2	5	0	x	52*	x	x
Cc1cc(NC(=O)c2cc(-c3ccc(C)c(C)c3)nc3ccccc23)no1	10	2	5	63*	x	-6	0	-1
NS(=O)(=O)c1ccc(NC(=S)N2CCN(C(=O)C3CCCO3)CC2)cc1 (centres undefined)	-8	x	x	x	x	x	x	x
Nc1ccc2oc(-c3ccccc3Cl)nc2c1	1	4	4	3	-1	-10	x	x
O=C(COC(=O)c1ccncc1)Nc1cc(Cl)ccc1Cl	-3	2	4	45*	-2	18	-5	-1
Cc1cccc(N2CCN(C(=O)CCC(=O)N3CCOc4ccc(Cl)cc43)CC2C)c1 (centres undefined)	1	x	x	x	x	x	x	x
Cc1nn(-c2ccccc2)c(C)c1NC(=O)COc1ccc2ccccc2c1	2	2	4	90*	1	-3	-5	-5
Cc1ccc(S(=O)(=O)NCc2cccnc2)cc1C	-1	x	x	x	x	x	x	x
Cc1cc(NS(=O)(=O)c2ccc(NC(=O)CCCOc3ccccc3C)cc2)no1	-3	x	x	x	x	x	x	x
C=CCOc1ccccc1CN(C(=O)CCl)c1ccc2c(c1)OCO2	2	x	x	x	x	x	x	x
Cc1cc(C)cc(OCC(=O)O/N=C(\N)c2cccnc2)c1	-2	x	4	35*	0	x	-2	-3
